Bioassay records (PubChem)
RGS4 act – RGS4 potentiation or activation | HEK293 M3R/inducible RGS4, carbachol calcium flux Fluo4; hits give low values | B-score at 10 µM | actives 0.92% (n = 310,000);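 active means B-score of the integrated calcium signal more than 4 SD below the library mean, with starting fluorescence not abnormally high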;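 further: negative B-score means reduced calcium response which marks RGS4 activation or potentiation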
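Detection: kinetic calcium fluorescence imaging with Fluo4-AM dye, 2 µM / Material: HEK293 cells with stable M3R and inducible RGS4 / Schedule: recording 10 s baseline at 1 Hz, 100 s post-agonist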
RGS4 block – human RGS4 inhibition; HEK293 M3R/RGS4 inducible, Fluo-4 calcium flux; hits give high values; triggered by carbachol at its EC20; B-score at 10 µM; actives 0.45% (n = 310,000); AID 463165;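 active means B-score, a plate-corrected calcium signal, over three deviations above library mean, with baseline fluorescence within five deviations of library mean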;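 further: RGS4 expression induced by doxycycline in cells with stable M3 receptor; B-score is computed from the integrated fluorescence ratio over baseline after carbachol; higher B-score means a larger calcium signal and so more RGS4 inhibition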
Target sequence (P49798 whole entry, looked up): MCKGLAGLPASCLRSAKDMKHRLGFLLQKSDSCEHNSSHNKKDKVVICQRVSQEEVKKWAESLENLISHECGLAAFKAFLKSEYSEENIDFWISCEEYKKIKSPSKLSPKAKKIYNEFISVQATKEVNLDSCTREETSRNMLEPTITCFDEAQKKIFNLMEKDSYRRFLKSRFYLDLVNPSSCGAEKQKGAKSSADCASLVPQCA
MrgX1 antag – antagonists of human MrgX1 receptor | Q96LB2 | MRGX1-HEK293 calcium flux, Fluo-4, BAM8-22 antagonism; hits give low values | B-score at 10 µM | actives 1.3% (n = 310,000) | AID 588676;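 active means calcium-response B-score plate-corrected more than 3 library SD below zero, starting fluorescence within 5 deviations, no agonist response on first addition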;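 further: peak minus trough fluorescence over baseline after final BAM8-22 challenge near maximal dose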
Target sequence (Q96LB2 whole entry, looked up): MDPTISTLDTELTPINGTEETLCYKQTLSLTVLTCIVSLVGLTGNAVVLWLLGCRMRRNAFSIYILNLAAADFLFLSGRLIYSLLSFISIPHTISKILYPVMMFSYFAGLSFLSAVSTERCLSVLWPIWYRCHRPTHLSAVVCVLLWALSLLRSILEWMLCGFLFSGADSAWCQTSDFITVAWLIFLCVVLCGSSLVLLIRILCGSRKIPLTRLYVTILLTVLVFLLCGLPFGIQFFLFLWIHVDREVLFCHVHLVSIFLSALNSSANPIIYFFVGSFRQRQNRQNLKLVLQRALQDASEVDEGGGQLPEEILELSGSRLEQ
MrgX1 allo act – human MrgX1 positive allosteric modulation, primary screen. Q96LB2. MrgX1-HEK293, Fluo-4 calcium flux, FDSS; hits give high values. B-score at 10 µM. actives 0.63% (n = 310,000);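 active means plate-corrected calcium response at least 3 library SD above typical, normal starting fluorescence, not activating the receptor alone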;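 further: compound read alongside a low EC10 to EC30 dose of BAM8-22 agonist; peak minus trough fluorescence over baseline measured at the second addition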
MrgX1 ag – human MrgX1 receptor agonism, primary screen; Q96LB2; MrgX1-HEK293 cells, Fluo-4 calcium fluorescence, agonist mode; hits give high values; B-score at 10 µM; actives 0.44% (n = 310,000); AID 588627;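 active means calcium response B-score plate-corrected fluorescence ratio at least 3 library SD, with starting fluorescence B-score inside 5 SD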
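Test system: HEK293 cells stably expressing human MrgX1 receptor; amount: 15,000 cells per well; doses: compound delivered in addition one of three; times: overnight plating before 1 h dye loading; detection: Fluo-4 NW calcium-flux fluorescence, kinetic read; read-out basis: B-scored fluorescence response ratio; controls: positive and negative controls per plate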
RGS4 block valid – RGS4 inhibitor validation; shares compounds with RGS4 block; HEK293 M3R/RGS4, carbachol calcium Fluo-4 fluorescence; carbachol added at its EC20; 0 = buffer wells, 100 = carbachol control; calcium response, % at 10 µM; actives 65% (n = 1,700); AID 492999;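 active means duplicate-averaged calcium response above the buffer-only control mean plus 5 SD of those controls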;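 further: integrated fluorescence ratio F max minus min over baseline F0; higher response in RGS4-induced cells means RGS4 inhibition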
M3R Ca ctr – checks RGS4 inhibitor effects in non-induced HEK293 M3R cells; carbachol calcium Fluo-4; submaximal (EC20) carbachol stimulus; buffer wells 0%, carbachol control wells 100%; shares compounds with RGS4 block; activity (percent), % at 10 µM; actives 20% (n = 1,900); call rule not given here;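 further: RGS4 induction absent so cells express M3R without RGS4; higher means more calcium signal and flags a non-specific hit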
M3R basal Ca ctr – signal in non-induced cells without carbachol, RGS4 inhibitor counter-screen; shares compounds with RGS4 block; HEK293 M3R/RGS4 non-induced, Fluo-4 calcium, no carbachol; normalised: buffer wells 0%, carbachol wells 100%; calcium response (agonist-mode artifact), % at 10 µM; actives 22% (n = 1,900);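 active means duplicate-averaged calcium rise in uninduced cells above buffer wells' mean plus 5 SD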
The depositor's hits bear a star; i = inactive; . = no result given. Most compounds without a hit are left out; they make up all but 3.5% or so of the library.

SMILES	RGS4 act	RGS4 block	MrgX1 antag	MrgX1 allo act	MrgX1 ag	RGS4 block valid	M3R Ca ctr	M3R basal Ca ctr
COC(=O)c1ccc(C(=O)O)nc1	i	i	i	i	i	.	.	.
O=C(Nc1nc(-c2cccs2)cs1)c1ccc(Cl)cc1	i	i	i	i	i	.	.	.
N#CC1=C(N)OC2=C(C(=O)CCC2)C1c1ccccc1 (centres undefined)	i	i	i	i	i	.	.	.
C=CC(C)(C)c1c(O)c(CC=C(C)C)c(O)c2c(=O)c3ccc(O)c(O)c3oc12	i	6.01*	i	i	i	9.5%*	i	i
COc1cccc(C(O)C2OC(=O)c3ccccc32)c1OC (centres undefined)	i	i	i	i	i	.	.	.
CCC(c1nnnn1Cc1ccco1)N(Cc1ccccc1OC)Cc1cc2cc(C)ccc2[nH]c1=O (centres undefined)	i	i	i	i	i	.	.	.
Cc1cc(-n2c(C)cc(C(=O)COc3ccccc3[N+](=O)[O-])c2C)no1	i	5.14*	i	i	i	i	i	i
O=C(Nc1ccc2c(c1)CCC2)c1ncoc1-c1ccccc1F	i	i	.	.	.	.	.	.
COc1cc(/C=C2\S/C(=N/S(=O)(=O)Cc3ccccc3)NC2=O)c([N+](=O)[O-])cc1OC	i	i	i	i	i	i	i	i
COC(=O)c1ccc(NC(=O)COc2coc(CN3CCc4ccccc43)cc2=O)cc1	i	i	i	i	i	.	.	.
COC(=O)c1ccc(NC(=S)Nc2ccccc2)cc1	i	i	i	i	i	.	.	.
COc1ccc(C2CC(c3ccccc3)=NN2c2ccc(S(N)(=O)=O)cc2)cc1OC (centres undefined)	i	8.46*	i	i	i	53.0%*	66.0%*	i
O=C1ON=C(c2ccccc2)/C1=C/c1ccc(O)c(O)c1	i	5.72*	i	i	i	26.5%*	i	53.0%*
COc1cc(/C=C2\C(=O)ON=C2c2ccc(Cl)cc2)ccc1O	i	i	i	i	26.6*	.	i	56.5%*
COc1cccc(/C=C2/C(=O)NN(c3ccc(F)cc3)C2=O)c1	i	i	i	i	i	.	i	i
CCOC(=O)[C@@H]1[C@H]2COc3cc(OC)ccc3[C@@H]2N2C(=O)N(c3ccc(Cl)cc3)C(=O)[C@]12C	i	i	i	i	i	i	i	i
Nc1nc(Nc2cccc(Cl)c2)nc(NCc2ccco2)c1[N+](=O)[O-]	i	16.9*	i	i	i	11.0%*	i	i
Oc1ccc(-c2csc(-c3ccccc3)n2)cc1O	i	5.83*	i	i	i	23.5%*	i	i
Cc1ccc(NCC(=O)N/N=C/c2cc3ccccc3nc2Cl)cc1	i	7.95*	i	i	i	9.5%*	i	i
CCn1c(=O)cc(C(=O)OC)sc1=Nc1ccc(F)c(F)c1	i	12.6*	i	i	i	56.0%*	79.5%*	i
CCOC(=O)c1ccccc1NC(=O)COC(=O)C1CCCC1	i	i	i	i	i	.	.	.
C=CCNC(=O)CN(Cc1ccccc1)S(=O)(=O)c1ccccc1	i	i	i	i	i	.	.	.
O=C(NNc1c2ccccc2nc2ccccc12)c1ccccc1O	i	i	i	i	i	.	.	.
COc1cccc(OC)c1NC(=O)c1nc2c(nnn2Cc2ccccc2Cl)c(=O)[nH]1	i	5.45*	i	i	i	14.5%*	i	i
S=c1[nH]nc(-c2cc(-c3ccsc3)n[nH]2)n1-c1cccc2ccccc12	i	6.07*	i	i	i	11.0%*	i	i
SMILES	RGS4 act	RGS4 block	MrgX1 antag	MrgX1 allo act	MrgX1 ag	RGS4 block valid	M3R Ca ctr	M3R basal Ca ctr
COc1ccc(-c2c(-c3ccc(O)cc3O)n[nH]c2C(F)(F)F)cc1	i	10.4*	i	i	i	35.0%*	35.0%*	20.0%*
CCOC(=O)C(C(=O)OCC)c1cc(Br)c2noc3c2c1C(=O)c1ccccc1-3	i	i	i	i	i	.	.	.
COc1ccc(-c2csc(Nc3ccccn3)n2)cc1OC	i	i	i	i	i	.	.	.
Cc1cc2ncn(C(=O)c3c(-c4ccccc4)noc3C)c2cc1C	i	i	i	i	i	.	.	.
CC1C/C(=C/c2ccncc2)C(=O)/C(=C/c2ccncc2)C1 (centres undefined)	i	28.3*	i	7.95*	i	120.5%*	i	7.5%*
COc1ccccc1NC(=S)NC(=O)c1ccc(Cn2cc(Br)cn2)cc1	i	i	i	i	i	.	.	.
CCOCC(=O)Nc1ccc(S(=O)(=O)Nc2nccs2)cc1	i	i	i	i	i	.	.	.
O=C(c1ccc(Cl)c(NC2=NC3CS(=O)(=O)CC3S2)c1)N1CCN(c2ccccc2)CC1 (centres undefined)	i	i	i	i	i	.	.	.
CC(C)(C)C1CCc2nc(NC(=O)Cc3cn4ccsc4n3)sc2C1 (centres undefined)	i	7.12*	i	i	i	16.0%*	i	i
CCN(CC)CCN(Cc1cc2cc3c(cc2[nH]c1=O)OCCO3)C(=S)NCCCOC	i	i	i	i	i	i	i	i
O=c1[nH]c(/C=C/c2ccc([N+](=O)[O-])cc2)c([N+](=O)[O-])c(=O)[nH]1	i	i	i	i	i	i	i	i
Nc1nc(Nc2ccc(Cl)cc2)nc(NCc2ccco2)c1[N+](=O)[O-]	i	i	i	i	i	.	i	i
CCOC(=O)c1ccc(N=c2sc(C(=O)OC)cc(=O)n2Cc2ccco2)cc1	i	i	i	i	i	i	i	i
CC(C)N1CCc2c(sc(NC(=O)CN3C(=O)c4ccccc4C3=O)c2C(N)=O)C1	i	i	i	i	i	.	.	.
COC(=O)c1cc2c(ccn2-c2ccc(F)cc2)n1CC(C)C	i	10.9*	i	i	i	36.5%*	i	i
Nn1c(=O)[nH]c2c([nH]c3ccccc32)c1=O	i	5.89*	i	i	i	i	i	i
CCC1C(=O)C(CC)C(c2ccccc2)NC1c1ccccc1 (centres undefined)	i	i	i	i	i	.	.	.
O=C(O)COc1ccccc1Cc1ccccc1	i	i	i	i	i	.	.	.
